Screening results (PubChem)
m5-HT2A agonist – mouse HTR2A agonism via beta-arrestin recruitment. AID 624169. CHO-K1 mHTR2A beta-arrestin complementation, luminescence; percent of 30 µM serotonin response. P35363. 360,000 tested, 0.66% active. activation, % at 7.6 µM;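 active = activation above a run cutoff, the mean activation of all tested compounds plus 3 SD, cut at about 14% in these data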
TAAR1 agonist – human TAAR1 agonism; CHO RD-HGA16 TAAR1, Fluo-8 calcium fluorescence; vehicle wells 0%, saturating PEA agonist 100%; activation, % at 3 µM; 360,000 tested, 0.99% active; AID 624467;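 active = activation above the mean activation of all test compounds in the run plus 3 SD, cut at about 38% in these data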
Target sequence (Q96RJ0 whole entry, looked up): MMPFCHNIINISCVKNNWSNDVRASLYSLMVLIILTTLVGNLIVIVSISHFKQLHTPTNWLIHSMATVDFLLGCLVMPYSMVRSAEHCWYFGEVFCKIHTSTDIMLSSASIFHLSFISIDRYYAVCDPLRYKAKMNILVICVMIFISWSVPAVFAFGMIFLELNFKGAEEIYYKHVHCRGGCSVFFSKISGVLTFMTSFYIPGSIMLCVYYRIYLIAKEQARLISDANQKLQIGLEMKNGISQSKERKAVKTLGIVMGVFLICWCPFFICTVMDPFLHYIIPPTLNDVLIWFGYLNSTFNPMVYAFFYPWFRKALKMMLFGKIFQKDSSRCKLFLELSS
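Test system: RD-HGA16 (CHO) cells co-expressing Gα16 and hTAAR1; dosing: one-point dosing at 3 µM (nominal); timing: 17-24 h seeding, 75 min 37 °C dye, 30 min RT; signal: kinetic Fluo-8 calcium fluorescence; read-out basis: % activation relative to PEA EC100 response; controls: DMSO and PEA EC100; replicates: n 1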
CHRM1 PAM – potentiates human M1 receptor response to acetylcholine. activation, % at 3 µM. P11229. 360,000 tested, 0.088% active. CHO-K1 hM1, Fluo-8 calcium fluorescence, ACh EC20; 0% = ACh EC20, 100% = maximal ACh. AID 588819; in the data active = activation above about 19%, passing the limit was not always enough
M1 antag – blocks human M1 muscarinic receptor; P11229; CHO-K1 hM1, Fluo-8 calcium fluorescence, ACh EC80 antagonist; inhibition, % at 3 µM; 360,000 tested, 1.3% active;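 active = percent inhibition above its own plate's cutoff, namely the mean of that plate's compound wells plus 3 SD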;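 also: peak over basal fluorescence ratio during 140 s after agonist addition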
CHRM1 agonist – agonists of human M1 muscarinic receptor; AID 588814; activation, % at 3 µM; CHO-K1 hM1, Fluo-8 calcium fluorescence, agonist mode; 0% DMSO, 100% acetylcholine EC100; 360,000 tested, 0.33% active; P11229;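 active = activation above the run's mean compound activation plus 3 SD, cut at about 16% in these data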;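 also: peak over basal fluorescence ratio within a 140 s kinetic read after compound addition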
TAAR1 antagonist – human TAAR1 antagonism. AID 624466. inhibition, % at 3 µM. 360,000 tested, 1.5% active. CHO RD-HGA16 TAAR1, Fluo-8 calcium fluorescence, antagonist. Q96RJ0;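 active = inhibition above a per-plate cutoff, the mean inhibition of test compounds on that plate plus 3 SD, cut at about 49% in these data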
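Test system: CHO RD-HGA16 cells bearing hTAAR1 | Reagent: β-PEA, EC80 | Compound dosing: 3 µM, single point | Schedule: Dye loading 75 min at 37 °C, then 30 min room temperature | Signal: Calcium fluorescence with Fluo-8 | Evaluation: Percent inhibition of PEA-evoked calcium signal, max/basal emission ratio | Control set: DMSO-only wells and EC80 β-PEA-stimulated wells | Repeats: Singlicate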
Numbers stand for hits; ! = a repeat was not active. Shown are actives, neighbours in structure and some others; about 3.9% of the full set was active somewhere.

Screening CCOc1cc(/C=C(/C#N)c2ccc(F)cc2)ccc1OCc1ccc(C(=O)O)o1 returned m5-HT2A agonist inactive, TAAR1 agonist inactive, CHRM1 PAM 22.9, M1 antag inactive, CHRM1 agonist inactive and TAAR1 antagonist inactive.
For CCN1/C(=C/c2ccc3cc(C)ccc3[n+]2CC)Sc2ccccc21 the results were m5-HT2A agonist inactive, TAAR1 agonist inactive, CHRM1 PAM inactive, M1 antag 66.3, CHRM1 agonist 46.6 and TAAR1 antagonist 55.8.
C1=C(CCNc2ncnc3nc[nH]c23)CCCC1 was read as m5-HT2A agonist inactive, TAAR1 agonist inactive, CHRM1 PAM inactive, M1 antag 28.3, CHRM1 agonist inactive and TAAR1 antagonist inactive.
For CC(NC(=O)C1CCN(C(=O)Nc2ccccc2)CC1)c1ccc(Cl)cc1 (stereo not drawn) the results were m5-HT2A agonist inactive, TAAR1 agonist inactive, CHRM1 PAM inactive, M1 antag inactive, CHRM1 agonist inactive and TAAR1 antagonist inactive.
COc1ccccc1C(CNC(=O)CN1C(=O)NC(C)(c2ccc3ccccc3c2)C1=O)N1CCCC1 (stereo not drawn) was read as m5-HT2A agonist inactive, TAAR1 agonist inactive, CHRM1 PAM inactive, M1 antag 65, CHRM1 agonist inactive and TAAR1 antagonist inactive.
For O=C(C[C@H]1CC[C@@H](NC(=O)Nc2ccc3c(c2)OCO3)[C@@H](CO)O1)NCc1ccccc1 the results were m5-HT2A agonist inactive, TAAR1 agonist inactive and TAAR1 antagonist inactive.
COc1cccc(NC(=O)Nc2nc(SC)ns2)c1 was read as m5-HT2A agonist inactive, TAAR1 agonist inactive, CHRM1 PAM inactive, M1 antag inactive, CHRM1 agonist inactive and TAAR1 antagonist inactive.
`COc1ccccc1CCn1cnc(-c2ccc(OC)c(OC)c2)c1C(C)C` gave m5-HT2A agonist inactive, TAAR1 agonist 42 and TAAR1 antagonist inactive.
`COCCn1c(=O)[nH]c2cc(C(=O)N3CCN(c4ccc(Cl)cc4)CC3)ccc2c1=O` gave m5-HT2A agonist inactive, TAAR1 agonist inactive, CHRM1 PAM inactive, M1 antag inactive, CHRM1 agonist inactive and TAAR1 antagonist inactive.
For CC(C)C(O)(CC#CCN1CCCC1)c1ccccc1 (stereo not drawn) the results were m5-HT2A agonist inactive, TAAR1 agonist inactive, CHRM1 PAM inactive, M1 antag 99, CHRM1 agonist inactive and TAAR1 antagonist inactive.
OC1(c2ccc(Cl)cc2)CCN(Cc2cn[nH]c2-c2ccc(F)cc2)CC1 was read as m5-HT2A agonist inactive, TAAR1 agonist 41.4, CHRM1 PAM inactive, M1 antag inactive, CHRM1 agonist inactive and TAAR1 antagonist inactive.
Screening COc1ccc([C@@H]2C[C@H]3[C@@H](CN2S(=O)(=O)c2ccccc2)C(=O)C[C@@H](c2ccc(C)cc2)N3S(=O)(=O)c2ccc(C)cc2)cc1 returned m5-HT2A agonist inactive, TAAR1 agonist inactive, CHRM1 PAM inactive, M1 antag inactive, CHRM1 agonist inactive and TAAR1 antagonist inactive.
For COc1ccc(-n2nnc3c(=O)n(CC(=O)N4CCCc5ccccc54)cnc32)cc1 the results were m5-HT2A agonist inactive, TAAR1 agonist inactive, CHRM1 PAM inactive, M1 antag inactive, CHRM1 agonist inactive and TAAR1 antagonist inactive.
`COc1ccc(OCC(=O)NNC(=O)C2CCN(c3ncnc4sc(C)c(C)c34)CC2)cc1` gave m5-HT2A agonist inactive, TAAR1 agonist inactive, CHRM1 PAM inactive, M1 antag inactive, CHRM1 agonist inactive and TAAR1 antagonist inactive.
For COc1ccc(/C=N/Nc2cc(C)nc(N3CCOCC3)n2)cc1 the results were m5-HT2A agonist inactive, TAAR1 agonist inactive, CHRM1 PAM inactive, M1 antag inactive, CHRM1 agonist inactive and TAAR1 antagonist inactive.
`N#CC(C#N)=C1C=C2C=C(N3CCCCCC3)CCC2CC1` (stereo not drawn) gave m5-HT2A agonist inactive, TAAR1 agonist 957, CHRM1 PAM inactive, M1 antag 102, CHRM1 agonist active and TAAR1 antagonist 104.
`Cc1ccc(C)c(NC(=O)Cn2nc(C(F)(F)F)cc2C2CC2)c1` gave m5-HT2A agonist inactive, TAAR1 agonist inactive, CHRM1 PAM 26, M1 antag inactive, CHRM1 agonist inactive and TAAR1 antagonist inactive.
For NC(CO)c1csc(Nc2ccc(C(F)(F)F)cn2)n1 (stereo not drawn) the results were m5-HT2A agonist inactive, TAAR1 agonist inactive, CHRM1 PAM inactive, M1 antag inactive, CHRM1 agonist inactive and TAAR1 antagonist inactive.
`COc1cccc(N2CC(C)Cn3c2nc2c3c(=O)[nH]c(=O)n2C)c1` (stereo not drawn) gave m5-HT2A agonist inactive, TAAR1 agonist inactive, CHRM1 PAM inactive, M1 antag inactive, CHRM1 agonist inactive and TAAR1 antagonist inactive.
`CC1(C#CC[N+]2(C)CCCCC2)CCC2C(O1)c1ccccc1OC2(C)C` (stereo not drawn) gave m5-HT2A agonist inactive, TAAR1 agonist inactive, CHRM1 PAM inactive, M1 antag 82, CHRM1 agonist 103 and TAAR1 antagonist inactive.
`CCC(O)(CCN1CCCCC1)c1ccccc1` (stereo not drawn) gave m5-HT2A agonist inactive, TAAR1 agonist inactive, CHRM1 PAM inactive, M1 antag 76.4, CHRM1 agonist inactive and TAAR1 antagonist inactive.
For N[C@@H](C(=O)N[C@@H]1C(=O)N2C(C(=O)O)=C(Cl)CS[C@H]12)c1ccccc1 the results were m5-HT2A agonist inactive, TAAR1 agonist inactive, CHRM1 PAM inactive, M1 antag inactive, CHRM1 agonist 18 and TAAR1 antagonist inactive.
Screening COc1cccc(C(=O)COc2cccc(NC(=O)c3cccc([N+](=O)[O-])c3)c2)c1 returned m5-HT2A agonist inactive, TAAR1 agonist inactive, CHRM1 PAM inactive, M1 antag inactive, CHRM1 agonist inactive and TAAR1 antagonist 68.4.
Screening Clc1ccc(CCNc2ncnc3nc[nH]c23)cc1 returned m5-HT2A agonist inactive, TAAR1 agonist inactive, CHRM1 PAM inactive, M1 antag 29.8, CHRM1 agonist inactive and TAAR1 antagonist inactive.
Screening O=C(Nc1c2c(nn1-c1cccc(Cl)c1)CS(=O)(=O)C2)c1ccco1 returned m5-HT2A agonist inactive, TAAR1 agonist inactive, CHRM1 PAM inactive, M1 antag inactive, CHRM1 agonist inactive and TAAR1 antagonist inactive.
COC(=O)[C@]12CCCCC=C1N(Cc1cccc3ccccc13)C(=O)[C@H](CC(=O)NCC1CCCCC1)C2 was read as m5-HT2A agonist inactive, TAAR1 agonist inactive and TAAR1 antagonist inactive.
For CCOC(=O)CCCC(=O)N1CCOCCOCCOCC1 the results were m5-HT2A agonist inactive, TAAR1 agonist inactive, CHRM1 PAM inactive, M1 antag inactive, CHRM1 agonist inactive and TAAR1 antagonist inactive.
`CCN(CC)C(CNC(=O)CSc1nnnn1-c1c(C)cccc1C)c1ccco1` (stereo not drawn) gave m5-HT2A agonist inactive, TAAR1 agonist inactive, CHRM1 PAM inactive, M1 antag 37, CHRM1 agonist inactive and TAAR1 antagonist inactive.
